Measured values from ChEMBL document CHEMBL3526048, “In vitro metabolism of rivoglitazone, a novel peroxisome proliferator-activated receptor γ agonist, in rat, monkey, and human liver microsomes and freshly isolated hepatocytes” (Drug Metab Dispos, 2011).

Legend:
Liver microsome [1] = assay: Drug metabolism in Sprague-Dawley rat liver microsomes assessed as formation of (2S,3S,4S,5R,6R)-6-((1-carboxy-2-(4-((6-methoxy-1-methyl-1H-benzo[d]imidazol-2-yl)methoxy)phenyl)ethylthio)carbonylamino)-3,4,5-trihydroxytetrahydro-2H-pyran-2-carboxylic acid at 20 uM after 4 hrs by radio-HPLC/LC-MS/MS analysis in presence of UDPGA and UDPGA/SAM; type: ADME
Liver microsome [2] = assay: Drug metabolism in human liver microsomes assessed as formation of 5-hydroxy-5-(4-((6-methoxy-1-methyl-1H-benzo[d]imidazol-2-yl)methoxy)benzyl)thiazolidine-2,4-dione at 20 uM after 2 hrs by radio-HPLC/LC-MS/MS analysis in presence of NADPH-generating system and NADPH-generating system/SAM; type: ADME
[3] = molecular target: T1, UDP-glucuronosyltransferase 2B7 (Homo sapiens, UniProt P16662); assay: Activity of human UGT2B7 expressed in microsomes isolated from baculovirus infected insect cell assessed as enzyme-mediated 2-mercapto-3-(4-((6-methoxy-1-methyl-1H-benzo[d]imidazol-2-yl)methoxy)phenyl)propanoic acid formation at 20 uM after 4 hrs by radio-HPLC/LC-MS/MS analysis in presence of UDPGA, UDPGA/SAM and NADPH-generating system in presence of UDPGA and UDPGA/SAM; type: ADME
T1 sequence (P16662 whole entry): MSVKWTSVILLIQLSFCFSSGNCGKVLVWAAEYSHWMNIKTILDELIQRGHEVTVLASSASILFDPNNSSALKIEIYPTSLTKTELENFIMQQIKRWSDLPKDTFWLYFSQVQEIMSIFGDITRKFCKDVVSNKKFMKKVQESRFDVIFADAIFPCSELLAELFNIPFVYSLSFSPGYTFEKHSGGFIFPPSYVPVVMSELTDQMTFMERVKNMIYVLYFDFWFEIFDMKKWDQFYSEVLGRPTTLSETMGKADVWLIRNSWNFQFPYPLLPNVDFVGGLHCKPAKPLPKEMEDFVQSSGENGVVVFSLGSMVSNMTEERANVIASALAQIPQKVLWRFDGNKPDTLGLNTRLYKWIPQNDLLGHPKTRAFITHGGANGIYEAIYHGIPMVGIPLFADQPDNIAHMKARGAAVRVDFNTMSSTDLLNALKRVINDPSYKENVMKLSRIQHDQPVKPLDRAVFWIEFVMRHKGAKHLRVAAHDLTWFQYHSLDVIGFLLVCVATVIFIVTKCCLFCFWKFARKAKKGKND

Cytochrome P450 2C8 [4] = molecular target: T2, Cytochrome P450 2C8 (Homo sapiens, UniProt P10632); assay: Activity of human CYP2C8 expressed in microsomes isolated from baculovirus infected insect cell assessed as enzyme-mediated 2-amino-3-((1-carboxy-2-(4-((6-methoxy-1-methyl-1H-benzo[d]imidazol-2-yl)methoxy)phenyl)ethyl)disulfanyl)propanoic acid formation at 20 uM after 2 hrs by radio-HPLC/LC-MS/MS analysis; type: ADME
T2 sequence (P10632 whole entry): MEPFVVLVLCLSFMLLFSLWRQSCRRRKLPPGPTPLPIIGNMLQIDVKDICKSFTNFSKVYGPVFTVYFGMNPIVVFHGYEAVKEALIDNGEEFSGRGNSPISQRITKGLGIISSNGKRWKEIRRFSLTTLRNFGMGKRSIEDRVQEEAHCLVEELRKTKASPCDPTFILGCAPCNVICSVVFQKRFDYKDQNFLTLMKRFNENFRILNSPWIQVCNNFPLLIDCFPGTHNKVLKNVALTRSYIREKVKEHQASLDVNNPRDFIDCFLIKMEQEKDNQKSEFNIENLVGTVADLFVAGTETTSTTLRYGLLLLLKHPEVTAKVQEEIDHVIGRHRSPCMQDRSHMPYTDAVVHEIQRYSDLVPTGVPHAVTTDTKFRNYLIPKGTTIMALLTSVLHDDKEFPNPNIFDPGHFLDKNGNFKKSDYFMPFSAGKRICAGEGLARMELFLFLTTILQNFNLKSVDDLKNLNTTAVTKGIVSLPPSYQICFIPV
Method in brief: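 Baculovirus/insect-cell microsomes expressing single human CYPs, 1 mg/ml protein, with 50 mM potassium phosphate (pH 7.4) or 100 mM Tris-HCl (pH 7.5). NADPH-generating system: 2 mM NADP⁺, 20 mM glucose 6-phosphate, 2 units/ml G6PDH, 10 mM MgCl₂. [¹⁴C]rivoglitazone at 20 μM, 2 h at 37°C with shaking. Control used insect-cell control supersomes. Stopped with acetonitrile; supernatant concentrated under nitrogen; metabolites analysed by radio-HPLC, LC-MS and LC-MS/MS.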

Cytochrome P450 2C8 [5] = molecular target: T2, Cytochrome P450 2C8; assay: Activity of human CYP2C8 expressed in microsomes isolated from baculovirus infected insect cell assessed as enzyme-mediated 3-(4-((6-methoxy-1-methyl-1H-benzo[d]imidazol-2-yl)methoxy)phenyl)-2-(methylthio)propanoic acid formation at 20 uM after 2 hrs by radio-HPLC/LC-MS/MS analysis in presence of NADPH-generating system/SAM and UDPGA/SAM; type: ADME
Liver microsome [6] = assay: Drug metabolism in human liver microsomes assessed as formation of 5-(4-((6-hydroxy-1-methyl-1H-benzo[d]imidazol-2-yl)methoxy)benzyl)thiazolidine-2,4-dione at 20 uM after 2 hrs by radio-HPLC/LC-MS/MS analysis in presence of NADPH-generating system and NADPH-generating system/SAM; type: ADME
Liver microsome [7] = assay: Drug metabolism in human liver microsomes assessed as formation of 5-(4-((6-methoxy-1H-benzo[d]imidazol-2-yl)methoxy)benzyl)thiazolidine-2,4-dione at 20 uM after 2 hrs by radio-HPLC/LC-MS/MS analysis in presence of NADPH-generating system and NADPH-generating system/SAM; type: ADME
Liver microsome [8] = assay: Drug metabolism in human liver microsomes assessed as formation of 2-mercapto-3-(4-((6-methoxy-1-methyl-1H-benzo[d]imidazol-2-yl)methoxy)phenyl)propanoic acid at 20 uM after 2 to 4 hrs by radio-HPLC/LC-MS/MS analysis in presence of UDPGA, UDPGA/SAM and NADPH-generating system; type: ADME
[9] = Drug metabolism in monkey hepatocytes assessed as formation of 2-((4-((2,4-dioxothiazolidin-5-yl)methyl)phenoxy)methyl)-1-methyl-1H-benzo[d]imidazol-6-yl hydrogen sulfate at 30 uM after 3 hrs by radio-HPLC/LC-MS/MS analysis; details: cynomolgus monkey

## COc1ccc2nc(COc3ccc(C[14CH]4SC(=O)NC4=O)cc3)n(C)c2c1.Cl (racemic)
Liver microsome [1]
  Drug metabolism: metabolite_detected
Liver microsome [2]
  Drug metabolism: metabolite_detected
[3]
  Drug metabolism: metabolite_detected
Cytochrome P450 2C8 [4]
  Drug metabolism: metabolite_not_detected
Cytochrome P450 2C8 [5]
  Drug metabolism: metabolite_not_detected
Liver microsome [6]
  Drug metabolism: metabolite_detected
Liver microsome [7]
  Drug metabolism: metabolite_detected
Liver microsome [8]
  Drug metabolism: metabolite_detected
[9]
  Drug metabolism: metabolite_detected
